Reference: ChEMBL document CHEMBL1138802, “New water-soluble sulfonylphosphoramidic acid derivatives of the COX-2 selective inhibitor cimicoxib. A novel approach to sulfonamide prodrugs” (J Med Chem, 2004)

Columns and labels:
[1] = Half life after i.v. administration of 2 mg/kg to Dogs; type: ADME, organism-based, Canis lupus familiaris; set-up: dose 2 mg/kg, route intravenous; details: dog, in vivo, iv
How it was run: (§1)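 Dogs received the parent sulfonamide iv at 2 mg/kg as a suspension. Parameters (t1/2, AUC/dose in ng h/mL, Cl in mL/h/kg, Vd in mL/kg) were derived from its plasma levels and reported as mean ± deviation.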

[2] = biological target: T1, Prostaglandin G/H synthase 2 (Rattus norvegicus) (UniProt P35355); assay: Percentage inhibition of rat carrageenan-induced paw edema after iv administration at 3 mg/kg; type: functional, organism-based; set-up: dose 3 mg/kg
T1 sequence (whole entry): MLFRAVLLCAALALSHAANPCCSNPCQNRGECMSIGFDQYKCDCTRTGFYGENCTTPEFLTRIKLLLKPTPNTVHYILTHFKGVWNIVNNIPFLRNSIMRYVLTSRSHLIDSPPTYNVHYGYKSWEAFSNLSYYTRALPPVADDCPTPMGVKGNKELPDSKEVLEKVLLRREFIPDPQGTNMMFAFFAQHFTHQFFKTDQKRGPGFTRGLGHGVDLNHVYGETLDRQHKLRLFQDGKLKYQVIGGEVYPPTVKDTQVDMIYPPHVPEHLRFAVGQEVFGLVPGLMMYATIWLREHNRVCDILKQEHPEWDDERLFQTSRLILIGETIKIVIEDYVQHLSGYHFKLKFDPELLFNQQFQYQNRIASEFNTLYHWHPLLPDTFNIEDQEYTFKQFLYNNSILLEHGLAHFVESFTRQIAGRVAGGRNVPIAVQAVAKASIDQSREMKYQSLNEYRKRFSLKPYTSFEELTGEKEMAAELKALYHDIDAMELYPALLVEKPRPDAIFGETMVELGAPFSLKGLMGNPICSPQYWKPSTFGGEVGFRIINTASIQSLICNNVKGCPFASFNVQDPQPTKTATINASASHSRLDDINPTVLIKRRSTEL
How it was run: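 Male Sprague–Dawley rats (150–175 g) were dosed iv at 3 mg/kg in PBS (1 mL/kg) 10 min before intraplantar injection of 0.1 mL 1% λ-carrageenan into the hindpaw. Paw volume was measured by water-displacement plethysmometry before and 1, 2, 3 and 4 h after treatment. % inhibition was calculated from the AUC of treated versus control animals.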

[3] = Clearance after i.v. administration of 2 mg/kg to Dogs; type: ADME, organism-based, Canis lupus familiaris; set-up: dose 2 mg/kg, route intravenous; details: dog, in vivo, iv; how it was run: as §1
[4] = Area under curve after i.v. administration of 2 mg/kg to Dogs; type: ADME, organism-based, Canis lupus familiaris; set-up: dose 2 mg/kg, route intravenous; details: dog, in vivo, iv; how it was run: as §1
[5] = Volume of distribution after i.v. administration of 2 mg/kg to Dogs; type: ADME, organism-based, Canis lupus familiaris; set-up: dose 2 mg/kg, route intravenous; details: dog, in vivo, iv; how it was run: as §1
[6] = Clearance after i.v. administration of 1 mg/kg to Dogs; type: ADME, organism-based, Canis lupus familiaris; set-up: dose 1 mg/kg, route intravenous; details: dog, in vivo, iv
How it was run: (§2)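 Dogs received the water-soluble phosphoramidic acid prodrug iv at 1 mg/kg as a solution. Parameters (t1/2, AUC/dose in ng h/mL, Cl in mL/h/kg, Vd in mL/kg) were derived from plasma levels of the released parent sulfonamide and reported as mean ± deviation.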

[7] = Volume of distribution after i.v. administration of 1 mg/kg to Dogs; type: ADME, organism-based, Canis lupus familiaris; set-up: dose 1 mg/kg, route intravenous; details: dog, in vivo, iv; how it was run: as §2
[8] = Area under curve after i.v. administration of 1 mg/kg to Dogs; type: ADME, organism-based, Canis lupus familiaris; set-up: dose 1 mg/kg, route intravenous; details: dog, in vivo, iv; how it was run: as §2

## COc1ccc(-c2c(Cl)ncn2-c2ccc(S(N)(=O)=O)cc2)cc1F [CIMICOXIB]
[1]
  half-life: 5 h
[2]
  inhibition: 34.8%
[3]
  clearance: 4.87 mL/min/kg
[4]
  AUC/dose: 3253.4 ng·h/mL
[5]
  Vd: 2.12 L/kg

## COc1ccc(-c2c(Cl)ncn2-c2ccc(S(=O)(=O)NP(=O)(O)O)cc2)cc1F
[6]
  clearance: 4.55 mL/min/kg
[7]
  Vd: 1.86 L/kg
[1]
  half-life: 4.9 h
[2]
  inhibition: 34.8%
[8]
  AUC/dose: 3641.1 ng·h/mL

## CCC(=O)NS(=O)(=O)c1ccc(-c2c(-c3ccccc3)noc2C)cc1
[2]
  inhibition: 32.6%
